# Measured values published in the M2OR odorant receptor database.
# Changes are numbered by the printed parent chain.
# Experiments:
# Conditions in all cases: stereoisomer not certain
# OR5K3 (Homo sapiens) = target: T1, OR5K3 (Homo sapiens) (UniProt A6NET4)
# T1 sequence (whole entry): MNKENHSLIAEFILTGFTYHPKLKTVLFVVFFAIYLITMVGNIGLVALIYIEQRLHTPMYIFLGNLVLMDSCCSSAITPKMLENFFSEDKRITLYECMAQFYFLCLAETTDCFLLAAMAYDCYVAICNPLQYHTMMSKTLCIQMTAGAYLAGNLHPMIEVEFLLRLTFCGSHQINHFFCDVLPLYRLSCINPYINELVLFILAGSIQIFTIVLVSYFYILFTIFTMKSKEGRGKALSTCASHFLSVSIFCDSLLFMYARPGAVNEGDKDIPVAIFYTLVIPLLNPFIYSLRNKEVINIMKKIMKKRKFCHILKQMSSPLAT
# Method in brief: (§1)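 Values were gathered from published papers (main text and supplementary material), with extra details requested from the original authors when needed, and checked for typos and inconsistencies. Each receptor–molecule pair is called responsive (active) if the original authors judged the measured signal statistically different from baseline, and non-responsive (inactive) otherwise. Assay methods varied by source, often transient mammalian cell-line luciferase assays. Recorded details include cell line, G-protein, co-transfected protein and tags.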
# OR5K4 (Homo sapiens) = target: T2, OR5K4 (Homo sapiens) (UniProt A6NMS3)
# T2 sequence (whole entry): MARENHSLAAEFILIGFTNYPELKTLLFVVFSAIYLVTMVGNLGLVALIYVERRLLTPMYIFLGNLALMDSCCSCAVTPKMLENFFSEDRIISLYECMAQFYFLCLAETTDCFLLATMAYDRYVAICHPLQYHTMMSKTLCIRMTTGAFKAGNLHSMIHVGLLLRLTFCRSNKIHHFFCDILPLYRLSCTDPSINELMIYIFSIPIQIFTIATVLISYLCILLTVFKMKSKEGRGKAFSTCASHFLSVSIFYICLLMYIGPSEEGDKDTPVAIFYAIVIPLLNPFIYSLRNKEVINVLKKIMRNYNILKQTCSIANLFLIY
# Method in brief: as §1
# OR5L1 (Homo sapiens) = target: T3, OR5L1 (Homo sapiens) (UniProt Q8NGL2)
# T3 sequence (whole entry): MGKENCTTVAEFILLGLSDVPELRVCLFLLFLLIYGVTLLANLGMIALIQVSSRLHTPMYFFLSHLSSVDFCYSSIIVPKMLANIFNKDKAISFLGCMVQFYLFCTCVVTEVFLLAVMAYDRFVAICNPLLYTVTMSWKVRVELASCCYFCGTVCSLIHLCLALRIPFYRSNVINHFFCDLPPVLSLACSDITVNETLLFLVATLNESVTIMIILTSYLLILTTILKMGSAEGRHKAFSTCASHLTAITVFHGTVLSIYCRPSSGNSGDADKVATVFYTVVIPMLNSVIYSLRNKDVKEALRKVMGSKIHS
# Method in brief: as §1
# OR5L2 (Homo sapiens) = target: T4, OR5L2 (Homo sapiens) (UniProt Q8NGL0)
# T4 sequence (whole entry): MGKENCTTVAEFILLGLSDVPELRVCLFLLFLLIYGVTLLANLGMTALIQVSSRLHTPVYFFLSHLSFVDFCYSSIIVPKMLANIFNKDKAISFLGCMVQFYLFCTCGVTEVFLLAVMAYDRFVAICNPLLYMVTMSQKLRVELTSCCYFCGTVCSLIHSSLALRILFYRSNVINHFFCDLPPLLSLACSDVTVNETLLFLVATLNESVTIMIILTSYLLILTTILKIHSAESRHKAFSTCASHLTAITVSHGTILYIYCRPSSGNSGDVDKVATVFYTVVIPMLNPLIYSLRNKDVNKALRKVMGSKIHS
# Method in brief: as §1
# OR5M1 (Homo sapiens) = target: T5, OR5M1 (Homo sapiens) (UniProt Q8NGP8)
# T5 sequence (whole entry): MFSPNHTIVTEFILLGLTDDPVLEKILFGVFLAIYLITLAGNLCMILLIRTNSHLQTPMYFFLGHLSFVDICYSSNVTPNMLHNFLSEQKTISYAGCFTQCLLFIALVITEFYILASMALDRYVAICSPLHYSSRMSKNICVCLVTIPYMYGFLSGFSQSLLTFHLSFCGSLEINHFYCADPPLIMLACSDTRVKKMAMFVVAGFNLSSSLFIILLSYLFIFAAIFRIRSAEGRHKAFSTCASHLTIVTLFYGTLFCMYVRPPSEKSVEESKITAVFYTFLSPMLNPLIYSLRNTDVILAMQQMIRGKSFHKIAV
# Method in brief: as §1
# OR5M1 T295R M301I = system: T6, OR5M1 T295R M301I
# T6 sequence (whole entry): T5 sequence (whole entry) with T295R, M301I
# Method in brief: as §1
# OR5M10 (Homo sapiens) = target: T7, OR5M10 (Homo sapiens) (UniProt Q6IEU7)
# T7 sequence (whole entry): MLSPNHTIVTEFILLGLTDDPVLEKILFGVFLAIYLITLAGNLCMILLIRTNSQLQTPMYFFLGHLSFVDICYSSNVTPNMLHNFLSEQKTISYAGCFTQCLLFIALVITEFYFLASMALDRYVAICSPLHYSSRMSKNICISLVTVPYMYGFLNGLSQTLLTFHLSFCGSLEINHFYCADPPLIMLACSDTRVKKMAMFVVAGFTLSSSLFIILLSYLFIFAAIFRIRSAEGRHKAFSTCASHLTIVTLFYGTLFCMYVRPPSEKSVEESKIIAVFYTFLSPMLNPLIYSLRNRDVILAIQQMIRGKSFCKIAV
# Method in brief: as §1
# OR5M11 (Homo sapiens) = target: T8, OR5M11 (Homo sapiens) (UniProt Q96RB7)
# T8 sequence (whole entry): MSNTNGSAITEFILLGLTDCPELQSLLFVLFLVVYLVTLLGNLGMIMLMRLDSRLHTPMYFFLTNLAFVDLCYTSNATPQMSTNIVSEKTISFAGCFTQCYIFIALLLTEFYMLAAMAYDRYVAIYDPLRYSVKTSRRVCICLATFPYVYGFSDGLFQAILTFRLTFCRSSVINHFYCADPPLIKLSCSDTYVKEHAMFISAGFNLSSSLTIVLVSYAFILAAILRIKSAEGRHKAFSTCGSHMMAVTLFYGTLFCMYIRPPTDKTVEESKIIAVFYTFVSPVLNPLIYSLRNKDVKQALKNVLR
# Method in brief: as §1
# OR5M3 (Homo sapiens) = target: T9, OR5M3 (Homo sapiens) (UniProt Q8NGP4)
# T9 sequence (whole entry): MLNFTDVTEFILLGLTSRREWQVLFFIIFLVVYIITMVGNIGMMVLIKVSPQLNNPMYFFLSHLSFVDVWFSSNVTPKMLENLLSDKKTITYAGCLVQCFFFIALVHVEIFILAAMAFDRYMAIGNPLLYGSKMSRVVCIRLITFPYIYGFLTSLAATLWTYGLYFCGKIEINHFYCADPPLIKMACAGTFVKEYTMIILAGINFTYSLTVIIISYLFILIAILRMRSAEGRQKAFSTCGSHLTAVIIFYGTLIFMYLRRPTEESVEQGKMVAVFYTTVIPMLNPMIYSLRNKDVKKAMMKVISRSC
# Method in brief: as §1
# OR5M3 N3Y A156T = system: T10, OR5M3 N3Y A156T
# T10 sequence (whole entry): T9 sequence (whole entry) with N3Y, A156T
# Method in brief: as §1
# OR5M8 (Homo sapiens) = target: T11, OR5M8 (Homo sapiens) (UniProt Q8NGP6)
# T11 sequence (whole entry): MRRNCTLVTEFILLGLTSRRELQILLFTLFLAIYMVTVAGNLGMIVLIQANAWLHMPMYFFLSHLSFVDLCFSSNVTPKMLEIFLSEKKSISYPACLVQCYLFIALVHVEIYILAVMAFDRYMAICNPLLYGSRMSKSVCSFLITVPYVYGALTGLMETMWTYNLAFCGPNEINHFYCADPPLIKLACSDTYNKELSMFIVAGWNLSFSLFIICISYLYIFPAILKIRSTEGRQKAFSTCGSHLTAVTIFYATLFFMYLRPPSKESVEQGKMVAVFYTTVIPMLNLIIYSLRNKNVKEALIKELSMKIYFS
# Method in brief: as §1
# OR5M9 (Homo sapiens) = target: T12, OR5M9 (Homo sapiens) (UniProt Q8NGP3)
# T12 sequence (whole entry): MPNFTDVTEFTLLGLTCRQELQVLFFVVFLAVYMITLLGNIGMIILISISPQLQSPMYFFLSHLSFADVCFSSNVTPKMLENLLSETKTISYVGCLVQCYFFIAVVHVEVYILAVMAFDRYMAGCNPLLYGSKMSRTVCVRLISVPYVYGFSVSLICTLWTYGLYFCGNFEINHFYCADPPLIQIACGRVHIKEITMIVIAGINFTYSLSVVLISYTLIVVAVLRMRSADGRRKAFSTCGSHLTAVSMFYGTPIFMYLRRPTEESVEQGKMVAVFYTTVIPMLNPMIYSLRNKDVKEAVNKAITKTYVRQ
# Method in brief: as §1
# OR5MA L2F C311H = system: T13, OR5MA L2F C311H
# T13 sequence (whole entry): T7 sequence (whole entry) with L2F, C311H
# Method in brief: as §1
# OR5MA L2F Q54H C311H = system: T14, OR5MA L2F Q54H C311H
# T14 sequence (whole entry): T7 sequence (whole entry) with L2F, Q54H, C311H
# Method in brief: as §1
# OR5P2 (Homo sapiens) = target: T15, OR5P2 (Homo sapiens) (UniProt Q8WZ92)
# T15 sequence (whole entry): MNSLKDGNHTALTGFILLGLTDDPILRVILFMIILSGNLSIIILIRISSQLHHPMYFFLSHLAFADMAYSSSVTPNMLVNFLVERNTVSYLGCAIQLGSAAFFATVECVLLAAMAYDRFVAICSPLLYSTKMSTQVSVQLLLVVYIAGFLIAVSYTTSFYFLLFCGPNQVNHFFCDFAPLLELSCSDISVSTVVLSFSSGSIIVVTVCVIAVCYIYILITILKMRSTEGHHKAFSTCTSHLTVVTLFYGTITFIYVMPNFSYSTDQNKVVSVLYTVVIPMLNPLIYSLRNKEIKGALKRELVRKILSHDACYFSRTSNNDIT
# Method in brief: as §1
# OR5P3 (Homo sapiens) = target: T16, OR5P3 (Homo sapiens) (UniProt Q8WZ94)
# T16 sequence (whole entry): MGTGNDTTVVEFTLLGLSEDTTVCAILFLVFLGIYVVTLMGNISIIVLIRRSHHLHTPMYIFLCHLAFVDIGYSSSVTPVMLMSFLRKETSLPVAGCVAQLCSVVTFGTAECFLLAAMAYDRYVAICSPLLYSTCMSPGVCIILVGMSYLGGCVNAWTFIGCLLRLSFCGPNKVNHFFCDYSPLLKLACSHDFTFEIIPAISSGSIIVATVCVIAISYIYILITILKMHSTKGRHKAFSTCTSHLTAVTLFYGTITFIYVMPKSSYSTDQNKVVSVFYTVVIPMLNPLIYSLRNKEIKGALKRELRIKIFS
# Method in brief: as §1
# OR5P3 L301R = system: T17, OR5P3 L301R
# T17 sequence (whole entry): T16 sequence (whole entry) with L301R
# Method in brief: as §1
# OR5R1 C122R S128G F184L = system: T18, OR5R1 C122R S128G F184L
# T18 sequence (whole entry): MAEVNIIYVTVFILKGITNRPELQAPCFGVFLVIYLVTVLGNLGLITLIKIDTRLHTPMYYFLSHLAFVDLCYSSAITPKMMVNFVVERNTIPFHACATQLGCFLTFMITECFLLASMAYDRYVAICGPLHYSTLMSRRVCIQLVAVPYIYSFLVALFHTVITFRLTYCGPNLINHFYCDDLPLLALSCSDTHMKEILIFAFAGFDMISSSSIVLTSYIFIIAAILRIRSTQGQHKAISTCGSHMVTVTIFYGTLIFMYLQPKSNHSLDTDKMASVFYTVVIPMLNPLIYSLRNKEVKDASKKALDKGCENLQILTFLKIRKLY
# Method in brief: as §1
# OR5T1 (Homo sapiens) = target: T19, OR5T1 (Homo sapiens) (UniProt Q8NG75)
# T19 sequence (whole entry): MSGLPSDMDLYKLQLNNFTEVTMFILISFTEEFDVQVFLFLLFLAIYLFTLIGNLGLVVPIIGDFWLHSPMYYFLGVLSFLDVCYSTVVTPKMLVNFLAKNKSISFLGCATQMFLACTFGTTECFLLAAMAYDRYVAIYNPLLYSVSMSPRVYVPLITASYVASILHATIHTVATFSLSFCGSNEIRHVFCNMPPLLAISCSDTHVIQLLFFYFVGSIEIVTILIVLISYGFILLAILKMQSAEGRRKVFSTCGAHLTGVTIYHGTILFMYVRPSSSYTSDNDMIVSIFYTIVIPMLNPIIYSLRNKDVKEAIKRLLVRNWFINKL
# Method in brief: as §1
# OR5T2 (Homo sapiens) = target: T20, OR5T2 (Homo sapiens) (UniProt Q8NGG2)
# T20 sequence (whole entry): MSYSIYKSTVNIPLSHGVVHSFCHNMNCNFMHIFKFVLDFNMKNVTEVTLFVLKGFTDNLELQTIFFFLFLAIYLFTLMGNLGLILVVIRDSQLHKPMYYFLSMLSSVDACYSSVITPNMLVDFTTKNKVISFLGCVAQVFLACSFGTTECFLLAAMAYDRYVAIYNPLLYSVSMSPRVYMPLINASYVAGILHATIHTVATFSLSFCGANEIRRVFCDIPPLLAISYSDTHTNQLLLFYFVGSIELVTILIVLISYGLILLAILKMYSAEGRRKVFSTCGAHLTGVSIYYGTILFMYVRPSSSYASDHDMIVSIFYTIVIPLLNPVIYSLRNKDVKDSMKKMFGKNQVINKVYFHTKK
# Method in brief: as §1
Compound,odorant receptor agonist call (OR5K3 (Homo sapiens)),odorant receptor agonist call (OR5K4 (Homo sapiens)),odorant receptor agonist call (OR5L1 (Homo sapiens)),odorant receptor agonist call (OR5L2 (Homo sapiens)),odorant receptor agonist call (OR5M1 (Homo sapiens)),odorant receptor agonist call (OR5M1 T295R M301I),odorant receptor agonist call (OR5M10 (Homo sapiens)),odorant receptor agonist call (OR5M11 (Homo sapiens)),odorant receptor agonist call (OR5M3 (Homo sapiens)),odorant receptor agonist call (OR5M3 N3Y A156T),odorant receptor agonist call (OR5M8 (Homo sapiens)),odorant receptor agonist call (OR5M9 (Homo sapiens)),odorant receptor agonist call (OR5MA L2F C311H),odorant receptor agonist call (OR5MA L2F Q54H C311H),odorant receptor agonist call (OR5P2 (Homo sapiens)),odorant receptor agonist call (OR5P3 (Homo sapiens)),odorant receptor agonist call (OR5P3 L301R),odorant receptor agonist call (OR5R1 C122R S128G F184L),odorant receptor agonist call (OR5T1 (Homo sapiens)),odorant receptor agonist call (OR5T2 (Homo sapiens))
CC1=C(O)C(=O)C(C)O1 (configuration not stated),inactive,inactive,inactive,inactive,inactive,inactive,inactive,inactive,active,inactive,inactive,inactive,inactive,inactive,inactive,inactive,inactive,inactive,inactive,inactive
C=Cc1cnccn1,inactive,inactive,–,–,–,–,–,–,–,–,–,–,–,–,–,–,–,–,–,–
CCC1OC(=O)C(O)=C1C (configuration not stated),inactive,inactive,inactive,inactive,inactive,inactive,inactive,inactive,inactive,inactive,inactive,inactive,inactive,inactive,inactive,inactive,inactive,inactive,inactive,inactive
